For one compound, Activity, inhibition of growth and IC50 results are on record in ChEMBL document CHEMBL4007381, “Synthesis, X-ray crystal structure and anti-tumor activity of calix[n]arene polyhydroxyamine derivatives” (Eur J Med Chem, 2016).

The source made the active and inactive calls. The calls are words filed in the database; no cut-off is given here.

For assay [1], the system named is SK-OV-3. In words: Cell cycle arrest in human SKOV3 cells assessed as accumulation at S phase at 3 uM measured after 48 hrs by propidium iodide staining-based FACS analysis(reference value: 37.31 +/- 3.48%). It is filed as functional. A general note: In flow cytometry, cells or beads pass a laser one at a time.
Assay [2] relates to SK-OV-3. As to the kind of experiment: Cell cycle arrest in human SKOV3 cells assessed as decrease in accumulation at G2/M phase at 3 uM measured after 48 hrs by propidium iodide staining-based FACS analysis. It is filed as functional.
In assay [3] the test system is A549. In words: Cytotoxicity against human A549 cells assessed as reduction in cell viability at 10 uM measured after 72 hrs by SRB assay relative to control. In kind it is functional. As to conditions: A549, 72 h, read-out: GI. Summed up:
(§1)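 Adherent cells were seeded at 1-5 × 10⁴/well and grown 24 h at 37 °C in 5% CO₂. They were treated at a single 10 µM concentration for 72 h in triplicate wells. Read-out was SRB staining after TCA fixation, with dye dissolved in Tris base and OD read at 565 nm. Viability was expressed relative to control.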
Background: In SRB staining, fixed cells bind dye roughly in proportion to their protein.

The test system of assay [4] is SW1990. As to the kind of experiment: Cytotoxicity against human SW1990 cells assessed as reduction in cell viability measured after 72 hrs by SRB assay. As to conditions: SW1990, 72 h. In kind it is functional, cell-based. Put shortly: (§2)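 Adherent cells in log phase were seeded at 1-5 × 10⁴/well and grown 24 h at 37 °C in 5% CO₂. They were exposed to 10 concentrations for 72 h, three wells each, then fixed with TCA and stained with SRB. Bound dye was dissolved in Tris base and read at OD 565 nm. Survival was expressed relative to vehicle (100%). Means came from ≥3 independent experiments, and apparent IC50 was read from the dose-response curves.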

In assay [5] the test system is MDA-MB-231. In words: Cytotoxicity against human MDA-MB-231 cells assessed as reduction in cell viability measured after 72 hrs by SRB assay. It is filed as functional, cell-based. As to conditions: MDA-MB-231, 72 h. Summed up: as §2
In assay [6] the test system is SK-OV-3. As to the kind of experiment: Cytotoxicity against human SKOV3 cells assessed as reduction in cell viability measured after 72 hrs by SRB assay. In kind it is functional, cell-based. As to conditions: SK-OV-3, 72 h. Put shortly:
as §2

Assay [7] deals with A549. In words: Cytotoxicity against human A549 cells assessed as reduction in cell viability measured after 72 hrs by SRB assay. It is filed as functional, cell-based. To be noted: A549, 72 h. Summed up:
as §2

Assay [8] relates to HeLa. In words: Cytotoxicity against human HeLa cells assessed as reduction in cell viability at 10 uM measured after 72 hrs by SRB assay relative to control. It is filed as functional. To be noted: read-out: GI. Put shortly: as §1
The test system of assay [9] is SW1990. As to the kind of experiment: Cytotoxicity against human SW1990 cells assessed as reduction in cell viability at 10 uM measured after 72 hrs by SRB assay relative to control. As to conditions: SW1990, 72 h, read-out: GI. It is filed as functional. Put shortly: as §1
In assay [10] the test system is SK-OV-3. In words: Cytotoxicity against human SKOV3 cells assessed as reduction in cell viability at 10 uM measured after 72 hrs by SRB assay relative to control. In kind it is functional. To be noted: SK-OV-3, 72 h, read-out: GI. Put shortly:
as §1

Assay [11] has as its system SK-OV-3. As to the kind of experiment: Induction of apoptosis in human SKOV3 cells assessed as effect on Bax expression at 3 uM measured after 24 to 48 hrs by Hoechst-33342 staining-based immunofluorescent analysis relative to DMSO-control. In kind it is functional, cell-based. Summed up: (§3)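 SKOV3 cells in 24-well plates were given 3 µM compound or DMSO. They were fixed with 4% paraformaldehyde for 20 min, permeabilized with 0.3% Triton X-100 for 10 min and blocked with sheep serum. Primary antibody (caspase-3, p53, Bcl-2 or Bax) was applied overnight at 4 °C, then fluorescein-conjugated secondary for 1 h and Hoechst 33342 for 15 min. Slides were imaged by fluorescence microscopy.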

The subject of assay [12] is Raji. As to the kind of experiment: Cytotoxicity against human Raji cells assessed as reduction in cell viability at 10 uM measured after 72 hrs by MTT assay relative to control. As to conditions: read-out: GI. It is filed as functional. Put shortly:
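Raji suspension cells were seeded at 1-5 × 10⁴/well and grown 24 h. They were treated at 10 µM for 72 h in triplicate wells. Read-out was MTT for 4 h, then solubilization in HCl/isopropanol/SDS overnight and OD at 550 nm, relative to control.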
(Formazan colour is commonly taken as a measure of viable cells.)

Assay [13] concerns SK-OV-3. As to the kind of experiment: Induction of apoptosis in human SKOV3 cells assessed as downregulation of Bcl2 expression at 3 uM measured after 24 to 48 hrs by Hoechst-33342 staining-based immunofluorescent analysis relative to DMSO-control. In kind it is functional, cell-based. Summed up:
as §3

For assay [14], the system named is SK-OV-3. In words: Induction of apoptosis in human SKOV3 cells assessed as upregulation of p53 expression at 3 uM measured after 24 to 48 hrs by Hoechst-33342 staining-based immunofluorescent analysis relative to DMSO-control. In kind it is functional, cell-based. Summed up:
as §3

The subject of assay [15] is SK-OV-3. In words: Induction of apoptosis in human SKOV3 cells assessed as upregulation of caspase3 expression at 3 uM measured after 24 to 48 hrs by Hoechst-33342 staining-based immunofluorescent analysis relative to DMSO-control. It is filed as functional, cell-based. Summed up:
as §3

Assay [16] deals with Raji. In words: Cytotoxicity against human Raji cells assessed as reduction in cell viability measured after 72 hrs by MTT assay. In kind it is functional, cell-based. Summed up:
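Raji suspension cells (RPMI 1640, 10% FBS) were seeded at 1-5 × 10⁴/well and grown 24 h at 37 °C in 5% CO₂. They were exposed to 10 concentrations for 72 h in triplicate wells. MTT was added for 4 h, then HCl/isopropanol/SDS was added overnight, and OD was read at 550 nm. Data are means of ≥3 independent experiments, relative to vehicle, with apparent IC50 taken from the dose-response curves.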

Assay [17] deals with MDA-MB-231. As to the kind of experiment: Cytotoxicity against human MDA-MB-231 cells assessed as reduction in cell viability at 10 uM measured after 72 hrs by SRB assay relative to control. It is filed as functional. As to conditions: MDA-MB-231, 72 h, read-out: GI. Summed up: as §1
Assay [18] relates to HeLa. As to the kind of experiment: Cytotoxicity against human HeLa cells assessed as reduction in cell viability measured after 72 hrs by SRB assay. In kind it is functional, cell-based. Summed up:
as §2

Assay [19] relates to SK-OV-3. In words: Cell cycle arrest in human SKOV3 cells assessed as accumulation at G0/G1 phase at 3 uM measured after 48 hrs by propidium iodide staining-based FACS analysis (reference value: 49.47 +/- 1.91%). In kind it is functional.

The term IC50 denotes the point on the concentration scale where inhibition reaches its midpoint. As to `CC(C)(C)c1cc2c(O)c(c1)Cc1cc(C(C)(C)C)cc(c1OCC(=O)NCCO)Cc1cc(C(C)(C)C)cc(c1O)Cc1cc(C(C)(C)C)cc(c1OCC(=O)NCCO)C2`, the Activity in the assay with SK-OV-3 [1] is given as 24.19%; in the assay with SK-OV-3 [19], 64.25%. For the same compound, the outcome in the assay with SK-OV-3 [2], in the assay with SK-OV-3 [13], with SK-OV-3 [14] and in the assay with SK-OV-3 [15] was Active. Also, the inhibition of growth at 10 µM with A549 [3] worked out at 89%; with HeLa [8], 100%; in the assay on SW1990 [9], 95%; in the assay on SK-OV-3 [10], 97%; with Raji [12], 100%; with MDA-MB-231 [17], 99%. In addition, the IC50 in the assay with SW1990 [4] was 4.3 µM; in the assay on MDA-MB-231 [5], 5.3 µM; in the assay with SK-OV-3 [6], 2.8 µM; with A549 [7], 4 µM; in the assay with Raji [16], 5 µM; with HeLa [18] it was 2.7 µM. The result with SK-OV-3 [11] was inactive.
